The subject of data set [1] is SK-N-MC. In words: Antiproliferative activity against human SK-N-MC cells after 72 hrs by MTS assay. In kind it is functional, cell-based. In general terms: Tetrazolium assays rely on reduction of a dye to a coloured formazan, in cell work by metabolically active cells.
The test system of data set [2] is MRC5. The data set is described as follows: Cytotoxicity against human MRC5 cells after 72 hrs […]. In kind it is cell-based. The settings on record: MRC5, 72 h.
Data set [3] is described as follows: Therapeutic index, ratio of IC50 for human MRC5 cells to IC50 for human SK-N-MC cells. Type of data set: cell-based. As to conditions: MRC5 cells and SK-N-MC cells, read-out: Ratio IC50.
The test system of data set [4] is SK-N-MC. In words: Induction of intracellular reactive oxygen species production in human SK-N-MC cells assessed as oxidation of H2DCF into DCF at 25 uM after 3 hrs by FACS analysis relative to control. In kind it is functional. A general note: A flow cytometer gives signals particle by particle.
A short description of data set [5]: Toxicity in human SK-N-MC cells assessed as cell viability after 3 hrs by trypan blue staining. Type of data set: cell-based. The settings on record: read-out: Activity. Further details: concentration or dose not given beside the values. The method, boiled down:
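Viability of SK-N-MC cells judged by Trypan blue staining after the 3 h chelator incubation used in the 59Fe mobilization assays.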

For data set [6], the system named is M109. In words: Anticancer activity against mouse M109 cells xenografted in iv dosed CD2F1 mouse assessed as reduction in tumor growth after 5 days. Type of data set: functional.
Data set [7] relates to SK-N-MC. The data set is described as follows: Induction of Fe efflux in human SK-N-MC cells assessed as release of intracellular 59Fe up to 25 uM after 3 hrs by gamma-scintillation counting. Type of data set: functional.
In data set [8] the test system is SK-N-MC. The data set is described as follows: 59Fe uptake from transferrin in human SK-N-MC cells at 25 uM after 3 hrs relative to control.

The term IC50 denotes the midpoint of a concentration-inhibition curve.

On to `CN(C)C(=S)N/N=C(\c1ccccc1)c1ccccn1`, for which the results for the IC50 in data set [1] and in data set [2] were 9 nM and 1010 nM, respectively. For the same compound, the selectivity ratio in data set [3] is 116. In addition, the Activity in data set [4] was determined as 156%. The viability at 3 h in data set [5] is above 99%.

As for `NC(=S)N/N=C(\c1ccccc1)c1ccccn1`, the 50% inhibitory concentration (IC50) in data set [1] is 5590 nM; in data set [2], above 25000 nM. Besides, the viability at 3 h in data set [5] is above 99%.

Take `CNC(=S)N/N=C(\c1ccccc1)c1ccccn1`: the half-inhibitory concentration (IC50) in data set [1] came to 24 nM; in data set [2], 2320 nM. In addition, in data set [3], the selectivity ratio came to 96. Moreover, the Activity in data set [4] was 114%. Also, the viability at 3 h in data set [5] is above 99%.

For the compound `CN(C)C(=S)NN=C(c1ccccn1)c1ccccn1`, the “inhibition (INH)” value in data set [6] is 50%. Also, the IC50 in data set [1] worked out at 4 nM. For the same compound, the Activity in data set [7] was found to be 53%. Further, in data set [5], the viability at 3 h is above 99%. For the same compound, the level, % of control at 25 µM in data set [8] is 4%.

In data set [1], `O=C(N/N=C/c1c(O)ccc2ccccc12)c1ccncc1` had a half-maximal inhibitory concentration (IC50) of 2530 nM. Moreover, the Activity in data set [7] was found to be 55%. Moreover, the viability at 3 h in data set [5] was above 99%. In data set [8], this compound returned a level, % of control at 25 µM of 6%.

Turning to `CCNC(=S)N/N=C(\c1ccccc1)c1ccccn1`, the 50% inhibitory concentration (IC50) in data set [1] amounted to 12 nM; in data set [2] it was 738 nM. Moreover, the selectivity ratio in data set [3] stood at 64. Moreover, the Activity in data set [4] was found to be 138%. Also, the viability at 3 h in data set [5] is above 99%.

`CC(=O)N(O)CCCCCNC(=O)CCC(=O)N(O)CCCCCNC(=O)CCC(=O)N(O)CCCCCN` [DEFEROXAMINE] registered a 50% inhibitory concentration (IC50) in data set [1] of 22700 nM. Moreover, the Activity in data set [7] was 23%. Moreover, the viability at 3 h in data set [5] was above 99%. Further, the level, % of control at 25 µM in data set [8] worked out at 74%.
